# Source: ChEMBL document CHEMBL4316598, “Synthesis, antiproliferative and apoptosis induction potential activities of novel bis(indolyl)hydrazide-hydrazone derivatives” (Bioorg Med Chem, 2019)
# pIC50: −log10 of the molar value. Active and inactive are the calls of the source. No cut-off for these calls is given here.
# Legend:
# [1] = molecular target: c-Jun N-terminal kinase, JNK (Homo sapiens) (UniProt P45983+P53779+P45984); experiment: Activation of JNK phosphorylation in human HeLa cells assessed as increase in ratio of phosphorylated JNK to total JNK level at 5 uM by ELISA; type: cell-based
# Summary of the method: (§1)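 Cell-based ELISA: HeLa or MCF-7 cells (20×10^3/well) grown overnight at 37 °C, 5% CO2, treated with 5 μM, then fixed and blocked. Probed with rabbit anti-total and anti-phospho P38, JNK or ERK1/2 (1:100), then HRP anti-rabbit IgG. Result is the phospho/total ratio; inhibitor arms use […], […] or SP600125. n=3.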
# HeLa [2] = experiment: Induction of apoptosis in human HeLa cells assessed as up-regulation of acetylated p53 level at 5 uM after 24 hrs by sandwich ELISA; type: functional, cell-based
# Summary of the method: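 Cells were treated at 5 µM for 12, 24 and 48 h. Lysis was in ice-cold lysis buffer with 1 mM PMSF (5 min on ice), followed by three freeze-thaw cycles and a 10 min spin at 4 °C. Acetylated and total p53 were measured in the supernatant by kit sandwich ELISA, read at 450 nm. The control index is sample absorbance divided by that of untreated cells at the same time. Values are mean ± SD of triplicate experiments.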
# [3] = molecular target: T1, Tyrosine-protein phosphatase non-receptor type 1 (Homo sapiens) (UniProt P18031); experiment: Inhibition of recombinant human PTP1B using 6,8-difluoro-4-methylumbelliferyl phosphate fluorogenic substrate at 50 uM measured over 30 mins by fluorescence assay relative to control
# T1 sequence (whole entry): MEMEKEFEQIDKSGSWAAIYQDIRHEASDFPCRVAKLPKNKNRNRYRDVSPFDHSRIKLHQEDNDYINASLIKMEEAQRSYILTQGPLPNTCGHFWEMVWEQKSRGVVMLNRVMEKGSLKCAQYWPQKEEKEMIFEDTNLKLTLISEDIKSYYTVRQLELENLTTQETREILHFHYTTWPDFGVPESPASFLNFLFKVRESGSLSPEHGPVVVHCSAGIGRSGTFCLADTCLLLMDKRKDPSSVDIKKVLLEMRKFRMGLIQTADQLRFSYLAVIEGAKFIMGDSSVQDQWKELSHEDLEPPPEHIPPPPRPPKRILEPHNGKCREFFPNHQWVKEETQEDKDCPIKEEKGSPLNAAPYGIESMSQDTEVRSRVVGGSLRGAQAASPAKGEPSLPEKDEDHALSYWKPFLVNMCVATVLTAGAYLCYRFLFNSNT
# Summary of the method: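 Recombinant human PTP1B, 1.56 ng/well, in buffer of 25 mM HEPES, 50 mM NaCl, 2.5 mM EDTA, DTT and 0.01 mg/mL human albumin. Preincubated with compound for 30 min in the dark, then DiFMUP added (25 μL of 10 μM solution). Fluorescence read after 10 min (ex 360/em 465 nm). Triplicates; % inhibition relative to PTP inhibitor IV (0.16 mM) and buffer controls.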
# MCF7 [4] = experiment: Effect on mitochondrial membrane potential in human MCF7 cells assessed as shift change at 5 uM measured over 4 hrs by Rhodamine 123 dye-based fluorescence assay; type: functional, cell-based
# Summary of the method: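 Mitochondrial potential: HeLa or MCF-7 cells treated with 5 µM (final) for 1, 2, 4 and 8 h. Rhodamine 123 added, cells incubated 30 min at 37 °C, washed with PBS, and analysed by flow cytometry. Fluorescence histogram shift is compared with control.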
# HeLa [5] = experiment: Induction of ROS generation in human HeLa cells at 5 uM after 8 hrs by DCFH-DA staining-based fluorescence spectrophotometric analysis relative to control; type: functional
# Summary of the method: (§2)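 DCFH-DA ROS: HeLa or MCF-7 cells at 2×10^6/well cultured 12 h, treated 4 or 8 h; t-BHP (10 μM) is the positive control. DCFH-DA 10 μM added for 10 min at 37 °C, cells washed twice with PBS. Fluorescence read at ex 485/em 520 nm. For the NAC arm, NAC (5 mM) is added to the medium before treatment.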
# FaDu = experiment: Cytotoxicity against human FADU cells assessed as reduction in cell viability after 4 hrs by MTT assay; type: functional, cell-based
# HeLa [6] = experiment: Induction of apoptosis in human HeLa cells assessed as change in Bid level at 1 to 3 uM after 24 hrs by Western blot analysis; type: functional, cell-based
# Summary of the method: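 Cells were treated at 1, 3 and 5 µM for 24 h at 37 °C. Lysis was in ice-cold Triton X-100 buffer with protease and phosphatase inhibitors; nuclear proteins were extracted separately. Protein was quantified by BCA. Lysates were separated by electrophoresis, transferred to nitrocellulose and blocked in non-fat milk for 1 h. Primary antibody was applied overnight at 4 °C and secondary for 1 h at 28 °C. Detection was by enhanced chemiluminescence.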
# MCF7 [7] = experiment: Induction of ROS generation in human MCF7 cells at 5 uM after 8 hrs by DCFH-DA staining-based fluorescence spectrophotometric analysis relative to control; type: functional; summary of the method: as §2
# HeLa [8] = experiment: Induction of nitric oxide production in human HeLa cells measured over 8 hrs by Griess reaction based assay; type: functional, cell-based
# Summary of the method: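 Cells seeded at 2×10^6 cells/well for 12 h, then exposed to 1, 5 and 10 μM compound for 8 h at 37 °C. Culture supernatant mixed with Griess reagent (0.002% N-1-naphthyl-ethylenediamine dihydrochloride, 0.5% sulfanilic acid, 14% glacial acetic acid). Nitrite read by absorbance at 550 nm and compared with vehicle group.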
# [9] = molecular target: Mitogen-activated protein kinase; ERK1/ERK2 (Homo sapiens) (UniProt P27361+P28482); experiment: Activation of ERK1/2 phosphorylation in human MCF7 cells assessed as increase in ratio of phosphorylated ERK1/2 to total ERK1/2 level at 5 uM by ELISA; type: cell-based; summary of the method: as §1
# Chain of Mitogen-activated protein kinase; ERK1/ERK2 (Homo sapiens) (P27361 whole entry, looked up): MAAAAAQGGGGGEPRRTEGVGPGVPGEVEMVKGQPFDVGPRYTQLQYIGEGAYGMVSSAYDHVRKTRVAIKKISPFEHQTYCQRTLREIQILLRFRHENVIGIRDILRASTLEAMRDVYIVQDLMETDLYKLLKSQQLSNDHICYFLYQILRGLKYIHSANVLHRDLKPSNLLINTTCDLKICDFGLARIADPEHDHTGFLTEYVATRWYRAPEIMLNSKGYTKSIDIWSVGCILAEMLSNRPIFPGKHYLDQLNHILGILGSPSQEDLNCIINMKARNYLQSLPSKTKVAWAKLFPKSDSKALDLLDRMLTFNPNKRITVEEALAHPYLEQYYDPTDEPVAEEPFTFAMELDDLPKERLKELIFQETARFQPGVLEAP
# Chain of Mitogen-activated protein kinase; ERK1/ERK2 (Homo sapiens) (P28482 whole entry, looked up): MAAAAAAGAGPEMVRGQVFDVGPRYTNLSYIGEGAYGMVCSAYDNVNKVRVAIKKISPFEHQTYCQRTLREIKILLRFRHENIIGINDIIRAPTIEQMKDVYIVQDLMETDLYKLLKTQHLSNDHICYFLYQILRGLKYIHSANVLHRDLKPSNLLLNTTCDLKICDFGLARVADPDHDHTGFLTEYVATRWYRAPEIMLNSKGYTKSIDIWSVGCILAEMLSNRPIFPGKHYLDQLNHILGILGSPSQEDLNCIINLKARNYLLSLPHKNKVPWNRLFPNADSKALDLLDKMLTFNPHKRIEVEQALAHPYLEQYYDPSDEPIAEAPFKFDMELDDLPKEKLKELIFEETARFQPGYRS
# MCF7 [10] = experiment: Induction of apoptosis in human MCF7 cells assessed as necrotic cells at 1 uM after 16 hrs by annexin-V FITC/propidium iodide staining based flow cytometric analysis relative to control; type: functional
# Summary of the method: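 Cells were grown in DMEM with 10% heat-inactivated FBS at 37 °C and 5% CO₂, then plated at 500,000 cells/well in 24-well plates. They were treated from a DMSO stock (DMSO ≤0.1%) for 8, 12 or 16 h. After a PBS wash, cells were resuspended in binding buffer (10 mM HEPES pH 7.4, 2.5 mM CaCl₂, 140 mM NaCl, 0.1% BSA), stained 40 min with FITC-annexin V, then with PI, and run on the flow cytometer immediately. Values are the mean of three independent experiments.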
# [11] = molecular target: MAP kinase p38 (Homo sapiens) (UniProt O15264+Q15759+Q16539+P53778); experiment: Activation of MAPK p38 phosphorylation in human HeLa cells assessed as increase in ratio of phosphorylated p38 to total p38 level at 5 uM by ELISA; type: cell-based; summary of the method: as §1
# MCF7 [12] = experiment: Induction of ROS generation in human MCF7 cells at 5 uM after 4 to 8 hrs in presence of NAC by DCFH-DA staining-based fluorescence spectrophotometric analysis; type: functional, cell-based; summary of the method: as §2
smiles,measurement,setting,value
Cn1cc(/C=N\NC(=O)c2cn(C)c3ccc(Br)cc23)c2ccccc21,Activity,[1],Active
same,Activity,HeLa [2],Active
same,inhibition,[3],48%
same,Activity,MCF7 [4],Active
same,Activity,HeLa [5],58.9%
same,Activity,FaDu,Dose-dependent effect
same,pIC50,FaDu,5.02
same,Activity,HeLa [6],inactive
same,Activity,MCF7 [7],48.3%
same,Activity,HeLa [8],Dose-dependent effect
same,Activity,[9],Active
same,Activity,MCF7 [10],4.71%
same,Activity,[11],Active
same,Activity,MCF7 [12],inactive
